# Reference: the M2OR odorant receptor database
# How the values were obtained:
# Details in all cases: stereoisomer not certain
# OR5H8 (Homo sapiens) = OR5H8 (Homo sapiens) (UniProt P0DN80)
# How it was run: (§1)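 Each entry records the cell line, G-protein, co-transfected protein and tags used. Methods varied with the source, often transient luciferase assays in mammalian cell lines. A receptor–molecule pair is called responsive (active) if the original authors judged its signal statistically different from baseline and non-responsive (inactive) otherwise.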
# OR5K1 F62L = system: OR5K1 F62L
# How it was run: as §1
# OR5K2 (Homo sapiens) = molecular target: T1, OR5K2 (Homo sapiens) (UniProt Q8NHB8)
# T1 sequence (whole entry): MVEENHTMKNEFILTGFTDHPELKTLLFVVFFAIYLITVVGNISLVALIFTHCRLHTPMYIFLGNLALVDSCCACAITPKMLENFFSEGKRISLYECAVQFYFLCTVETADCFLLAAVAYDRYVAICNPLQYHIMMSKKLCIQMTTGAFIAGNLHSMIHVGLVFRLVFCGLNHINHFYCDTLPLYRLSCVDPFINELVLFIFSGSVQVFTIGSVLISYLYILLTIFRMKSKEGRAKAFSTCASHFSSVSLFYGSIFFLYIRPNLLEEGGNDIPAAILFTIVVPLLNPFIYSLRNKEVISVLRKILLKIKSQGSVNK
# How it was run: as §1
# OR5K3 (Homo sapiens) = molecular target: T2, OR5K3 (Homo sapiens) (UniProt A6NET4)
# T2 sequence (whole entry): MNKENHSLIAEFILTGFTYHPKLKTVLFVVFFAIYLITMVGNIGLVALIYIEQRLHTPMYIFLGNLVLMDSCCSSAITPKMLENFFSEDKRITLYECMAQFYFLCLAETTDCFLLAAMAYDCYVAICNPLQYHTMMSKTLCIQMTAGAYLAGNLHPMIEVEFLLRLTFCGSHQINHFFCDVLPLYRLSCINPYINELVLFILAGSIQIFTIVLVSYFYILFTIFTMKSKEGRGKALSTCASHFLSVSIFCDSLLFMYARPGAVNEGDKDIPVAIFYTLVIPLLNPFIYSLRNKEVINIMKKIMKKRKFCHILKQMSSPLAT
# How it was run: as §1
# OR5K4 (Homo sapiens) = molecular target: T3, OR5K4 (Homo sapiens) (UniProt A6NMS3)
# T3 sequence (whole entry): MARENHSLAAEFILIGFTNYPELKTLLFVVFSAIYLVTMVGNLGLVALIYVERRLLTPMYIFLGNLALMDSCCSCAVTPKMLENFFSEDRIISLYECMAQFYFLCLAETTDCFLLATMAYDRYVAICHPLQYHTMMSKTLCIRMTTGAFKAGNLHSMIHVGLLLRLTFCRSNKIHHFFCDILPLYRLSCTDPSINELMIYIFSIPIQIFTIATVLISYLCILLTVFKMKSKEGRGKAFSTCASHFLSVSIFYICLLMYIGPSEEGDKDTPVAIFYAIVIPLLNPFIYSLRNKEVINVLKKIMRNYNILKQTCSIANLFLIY
# How it was run: as §1
# OR5K1 (Homo sapiens) = molecular target: T4, OR5K1 (Homo sapiens) (UniProt Q8NHB7)
# T4 sequence (whole entry): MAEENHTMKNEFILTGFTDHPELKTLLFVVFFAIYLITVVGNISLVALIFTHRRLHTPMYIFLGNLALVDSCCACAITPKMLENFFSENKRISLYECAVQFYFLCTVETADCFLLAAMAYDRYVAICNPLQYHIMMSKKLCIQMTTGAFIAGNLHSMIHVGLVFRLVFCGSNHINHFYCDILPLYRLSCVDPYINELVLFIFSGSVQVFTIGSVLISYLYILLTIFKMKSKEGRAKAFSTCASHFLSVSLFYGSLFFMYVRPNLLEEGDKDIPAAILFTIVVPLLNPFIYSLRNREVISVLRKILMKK
# How it was run: as §1
# OR5M3 (Homo sapiens) = molecular target: T5, OR5M3 (Homo sapiens) (UniProt Q8NGP4)
# T5 sequence (whole entry): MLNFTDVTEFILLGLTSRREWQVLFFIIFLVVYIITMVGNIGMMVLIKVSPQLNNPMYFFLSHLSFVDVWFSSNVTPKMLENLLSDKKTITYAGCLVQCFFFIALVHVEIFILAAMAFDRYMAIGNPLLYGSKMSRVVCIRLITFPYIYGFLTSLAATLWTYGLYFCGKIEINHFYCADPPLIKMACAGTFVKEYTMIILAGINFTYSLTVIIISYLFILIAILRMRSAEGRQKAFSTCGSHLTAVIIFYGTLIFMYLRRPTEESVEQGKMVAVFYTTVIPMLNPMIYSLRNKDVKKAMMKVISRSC
# How it was run: as §1
# OR5H8 (Homo sapiens), sequence (P0DN80 whole entry): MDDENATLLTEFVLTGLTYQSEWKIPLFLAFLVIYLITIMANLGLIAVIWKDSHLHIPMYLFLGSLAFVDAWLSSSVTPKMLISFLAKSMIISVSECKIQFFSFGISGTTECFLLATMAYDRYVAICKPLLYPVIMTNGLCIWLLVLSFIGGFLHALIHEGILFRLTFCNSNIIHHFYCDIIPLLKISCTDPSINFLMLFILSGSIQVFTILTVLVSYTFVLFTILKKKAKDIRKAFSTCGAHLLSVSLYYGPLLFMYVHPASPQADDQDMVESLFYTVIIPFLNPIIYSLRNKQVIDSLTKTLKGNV
# OR5K1 F62L, sequence (as listed by the source, stated change not applied): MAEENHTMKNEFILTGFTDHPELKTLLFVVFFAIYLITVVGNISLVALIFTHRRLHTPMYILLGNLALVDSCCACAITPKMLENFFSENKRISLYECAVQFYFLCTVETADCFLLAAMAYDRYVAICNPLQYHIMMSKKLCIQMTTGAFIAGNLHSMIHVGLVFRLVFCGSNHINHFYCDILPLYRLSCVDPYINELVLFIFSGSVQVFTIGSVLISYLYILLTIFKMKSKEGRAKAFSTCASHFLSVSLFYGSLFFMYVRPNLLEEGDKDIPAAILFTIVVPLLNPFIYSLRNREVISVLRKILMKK
smiles,measurement,setting,value
CC1CCCCCCCCCCCCC(=O)C1 (stereo not drawn),odorant receptor agonist call,OR5H8 (Homo sapiens),inactive
CC(=O)c1c(C)c([N+](=O)[O-])c(C(C)(C)C)c([N+](=O)[O-])c1C,odorant receptor agonist call,OR5H8 (Homo sapiens),inactive
Cc1cnc(C)c(C)n1,odorant receptor agonist call,OR5K1 F62L,active
CCC(C)c1nccnc1OC (stereo not drawn),odorant receptor agonist call,OR5K2 (Homo sapiens),inactive
same,odorant receptor agonist call,OR5K3 (Homo sapiens),inactive
same,odorant receptor agonist call,OR5K4 (Homo sapiens),inactive
C=CC(=C)CCC=C(C)C,odorant receptor agonist call,OR5K1 (Homo sapiens),inactive
same,odorant receptor agonist call,OR5M3 (Homo sapiens),inactive
CCc1ccc(O)cc1,odorant receptor agonist call,OR5K1 (Homo sapiens),inactive
same,odorant receptor agonist call,OR5M3 (Homo sapiens),inactive
Cc1cccc(C)c1O,odorant receptor agonist call,OR5K1 (Homo sapiens),inactive
same,odorant receptor agonist call,OR5M3 (Homo sapiens),inactive
C=CC(=O)CC=CCC,odorant receptor agonist call,OR5K1 (Homo sapiens),inactive
same,odorant receptor agonist call,OR5M3 (Homo sapiens),inactive
OCCc1ccccc1,odorant receptor agonist call,OR5K1 (Homo sapiens),inactive
same,odorant receptor agonist call,OR5M3 (Homo sapiens),inactive
C=CC(O)CCCCC (stereo not drawn),odorant receptor agonist call,OR5K1 (Homo sapiens),inactive
same,odorant receptor agonist call,OR5M3 (Homo sapiens),inactive
CCCCC=CC=O,odorant receptor agonist call,OR5K1 (Homo sapiens),inactive
same,odorant receptor agonist call,OR5M3 (Homo sapiens),inactive
CC1=CCC(C(C)C)C=C1 (stereo not drawn),odorant receptor agonist call,OR5K1 (Homo sapiens),inactive
same,odorant receptor agonist call,OR5M3 (Homo sapiens),inactive
CC(=O)C(C)O (stereo not drawn),odorant receptor agonist call,OR5K1 (Homo sapiens),inactive
same,odorant receptor agonist call,OR5M3 (Homo sapiens),inactive
CCCCCCCC(C)=O,odorant receptor agonist call,OR5K1 (Homo sapiens),inactive
same,odorant receptor agonist call,OR5M3 (Homo sapiens),inactive
CCCCCCCC1CCC(=O)O1 (stereo not drawn),odorant receptor agonist call,OR5K1 (Homo sapiens),inactive
same,odorant receptor agonist call,OR5M3 (Homo sapiens),inactive
CC(=O)c1ccc(C)cc1,odorant receptor agonist call,OR5K1 (Homo sapiens),inactive
same,odorant receptor agonist call,OR5M3 (Homo sapiens),inactive
COc1cccc(OC)c1O,odorant receptor agonist call,OR5K1 (Homo sapiens),inactive
same,odorant receptor agonist call,OR5M3 (Homo sapiens),inactive
C=CC(=O)CC,odorant receptor agonist call,OR5K1 (Homo sapiens),inactive
same,odorant receptor agonist call,OR5M3 (Homo sapiens),inactive
COC(=O)C(C)C,odorant receptor agonist call,OR5K1 (Homo sapiens),inactive
same,odorant receptor agonist call,OR5M3 (Homo sapiens),inactive
CCC=CCCC=O,odorant receptor agonist call,OR5K1 (Homo sapiens),inactive
same,odorant receptor agonist call,OR5M3 (Homo sapiens),inactive
CC(C)=CCCC(C)=CCO,odorant receptor agonist call,OR5K1 (Homo sapiens),inactive
same,odorant receptor agonist call,OR5M3 (Homo sapiens),inactive
CCOC(=O)CCC(C)C,odorant receptor agonist call,OR5K1 (Homo sapiens),inactive
same,odorant receptor agonist call,OR5M3 (Homo sapiens),inactive
CCCCCCC1CCC(=O)O1 (stereo not drawn),odorant receptor agonist call,OR5K1 (Homo sapiens),inactive
same,odorant receptor agonist call,OR5M3 (Homo sapiens),inactive
CC=CC(=O)C1=C(C)CCCC1(C)C,odorant receptor agonist call,OR5K1 (Homo sapiens),inactive
same,odorant receptor agonist call,OR5M3 (Homo sapiens),inactive
CCCSSSC,odorant receptor agonist call,OR5K1 (Homo sapiens),inactive
same,odorant receptor agonist call,OR5M3 (Homo sapiens),inactive
CC=Cc1ccc(OC)cc1,odorant receptor agonist call,OR5K1 (Homo sapiens),inactive
same,odorant receptor agonist call,OR5M3 (Homo sapiens),inactive
CCCCCC(=O)OCC,odorant receptor agonist call,OR5K1 (Homo sapiens),inactive
same,odorant receptor agonist call,OR5M3 (Homo sapiens),inactive
SCCc1ccccc1,odorant receptor agonist call,OR5K1 (Homo sapiens),inactive
same,odorant receptor agonist call,OR5M3 (Homo sapiens),inactive
CCOC(=O)CC(C)C,odorant receptor agonist call,OR5K1 (Homo sapiens),inactive
same,odorant receptor agonist call,OR5M3 (Homo sapiens),inactive
CC(=O)OCCC(C)C,odorant receptor agonist call,OR5K1 (Homo sapiens),inactive
same,odorant receptor agonist call,OR5M3 (Homo sapiens),inactive
CCOC(=O)C=Cc1ccccc1,odorant receptor agonist call,OR5K1 (Homo sapiens),inactive
same,odorant receptor agonist call,OR5M3 (Homo sapiens),inactive
CCCC(S)CCO (stereo not drawn),odorant receptor agonist call,OR5K1 (Homo sapiens),inactive
same,odorant receptor agonist call,OR5M3 (Homo sapiens),inactive
COc1ccc2ccc(=O)oc2c1,odorant receptor agonist call,OR5K1 (Homo sapiens),inactive
same,odorant receptor agonist call,OR5M3 (Homo sapiens),inactive
CCCSSSCCC,odorant receptor agonist call,OR5K1 (Homo sapiens),inactive
same,odorant receptor agonist call,OR5M3 (Homo sapiens),inactive
CCCCCCCCC=CC=O,odorant receptor agonist call,OR5K1 (Homo sapiens),inactive
same,odorant receptor agonist call,OR5M3 (Homo sapiens),inactive
CCCC=CC=O,odorant receptor agonist call,OR5K1 (Homo sapiens),inactive
same,odorant receptor agonist call,OR5M3 (Homo sapiens),inactive
O=C(O)CCc1ccccc1,odorant receptor agonist call,OR5K1 (Homo sapiens),inactive
same,odorant receptor agonist call,OR5M3 (Homo sapiens),inactive
COc1ccc(C)cc1O,odorant receptor agonist call,OR5K1 (Homo sapiens),inactive
same,odorant receptor agonist call,OR5M3 (Homo sapiens),inactive
CCOC(=O)CCSC,odorant receptor agonist call,OR5K1 (Homo sapiens),inactive
same,odorant receptor agonist call,OR5M3 (Homo sapiens),inactive
CCC=CCC=O,odorant receptor agonist call,OR5K1 (Homo sapiens),inactive
same,odorant receptor agonist call,OR5M3 (Homo sapiens),inactive
CCCCCC=O,odorant receptor agonist call,OR5K1 (Homo sapiens),inactive
same,odorant receptor agonist call,OR5M3 (Homo sapiens),inactive
CSSSC,odorant receptor agonist call,OR5K1 (Homo sapiens),inactive
same,odorant receptor agonist call,OR5M3 (Homo sapiens),inactive
SCc1cccs1,odorant receptor agonist call,OR5K1 (Homo sapiens),inactive
same,odorant receptor agonist call,OR5M3 (Homo sapiens),inactive
CCCC(=O)OC,odorant receptor agonist call,OR5K1 (Homo sapiens),inactive
same,odorant receptor agonist call,OR5M3 (Homo sapiens),inactive
CCCCC(=O)O,odorant receptor agonist call,OR5K1 (Homo sapiens),inactive
same,odorant receptor agonist call,OR5M3 (Homo sapiens),inactive
CCC(C)CCC(=O)[O-] (stereo not drawn),odorant receptor agonist call,OR5K1 (Homo sapiens),inactive
same,odorant receptor agonist call,OR5M3 (Homo sapiens),inactive
OCC=Cc1ccccc1,odorant receptor agonist call,OR5K1 (Homo sapiens),inactive
same,odorant receptor agonist call,OR5M3 (Homo sapiens),inactive
CCCC(=O)C(C)CC (stereo not drawn),odorant receptor agonist call,OR5K1 (Homo sapiens),inactive
same,odorant receptor agonist call,OR5M3 (Homo sapiens),inactive
CCC(=O)C(C)=O,odorant receptor agonist call,OR5K1 (Homo sapiens),inactive
same,odorant receptor agonist call,OR5M3 (Homo sapiens),inactive
CCC(C)C=O (stereo not drawn),odorant receptor agonist call,OR5K1 (Homo sapiens),inactive
same,odorant receptor agonist call,OR5M3 (Homo sapiens),inactive
